Results: ChEMBL document CHEMBL1122411 (J Med Chem, 1983)
pIC50: −log10 of the molar value. “And” between values parts separate entries of the source, which are not always exact repeats. Equal values may be shown once.

Legend:
L1210 [1] = experiment: Cytotoxicity against L1210 cells; type: functional; conditions: Mus musculus, read-out: ID50 (the source's name)
Mus musculus [2] = species on record: Mus musculus; experiment: Percentage increase in life span after 13-20 days; type: functional
In short: (§1)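 Male B6D2F1J mice (20–25 g), randomized after i.p. inoculation with 10^5 L1210 ascitic leukemia cells on day 0. Drug in water, pH 7.5–8.0, given i.p. on a q2d×5, qd×9 (from day 1) or b.i.d.×10 schedule; 5 mice per group. %ILS = [(T/C) − 1]100 from median survival days of treated versus control mice. Range is survival days.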

Mus musculus [3] = species on record: Mus musculus; experiment: Percentage increase in life span after 15-17 days; type: functional
In short: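 Male B6D2F1J mice (20–25 g) were inoculated i.p. with 10⁵ L1210 ascitic leukemia cells on day 0 and randomized into groups of 5. Drug in water at pH 7.5–8.0 was given i.p. from day 1 on qd×9, q2d×5 or b.i.d.×10 schedules. Weight change was recorded at day 7. %ILS = [(T/C) − 1]100, using median survival days; ≥25% counts as significant.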

Mus musculus [4] = species on record: Mus musculus; experiment: Percentage increase in life span after 12-15 days; type: functional; in short: as §1
Mus musculus [5] = experiment: Toxicity in mice after 13-20 days at a dose of 40 mg/kg/day; value is 19/9; type: functional
Mus musculus [6] = experiment: Weight change on day 7 in L1210 Lymphoid Leukemia in mice at a dose of 10 mg/kg/day (qd x9); type: functional
In short: (§2)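 Male B6D2F₁J mice (20–25 g) bearing ip L1210 ascites (10⁵ cells, day 0) were used, 5 per group. Drug was given ip in water at pH 7.5–8.0 from day 1 on q2d×5, qd×9 or b.i.d.×10 schedules. Animals were weighed after 7 days and percent weight change recorded.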

Mus musculus [7] = experiment: Toxicity in mice after 12-15 days at a dose of 10 mg/kg/day; value is 13/9; type: functional
Mus musculus [8] = species on record: Mus musculus; experiment: Percentage increase in life span after 17-18 days; type: functional; in short: as §1
Mus musculus [9] = experiment: Weight change on day 7 in L1210 Lymphoid Leukemia in mice at a dose of 30 mg/kg/day (qdx9); type: functional; in short: as §2
Mus musculus [10] = experiment: Weight change on day 7 in L1210 Lymphoid Leukemia in mice at a dose of 20 mg/kg/day (qdx9); type: functional; in short: as §2
Mus musculus [11] = experiment: Toxicity in mice after 17-18 days at a dose of 30 mg/kg/day; value is 17/9; type: functional
Mus musculus [12] = experiment: Weight change on day 7 in L1210 Lymphoid Leukemia in mice at a dose of 40 mg/kg/day (qdx9); type: functional
In short: (§3)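 Male B6D2F1J mice (20–25 g) were inoculated i.p. with 10⁵ L1210 ascites cells on day 0 and randomized into groups of 5. Drug in water at pH 7.5–8.0 was given i.p. daily for 9 days (qd×9) from day 1. Animals were weighed after 7 days, and the % body-weight change was recorded under a standard NCI protocol.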

[13] = molecular target: T1, Dihydrofolate reductase (Mus musculus) (UniProt P00375); experiment: Binding affinity to Dihydrofolate reductase of L1210/R71 using spectrophotometric assay
T1 sequence (whole entry): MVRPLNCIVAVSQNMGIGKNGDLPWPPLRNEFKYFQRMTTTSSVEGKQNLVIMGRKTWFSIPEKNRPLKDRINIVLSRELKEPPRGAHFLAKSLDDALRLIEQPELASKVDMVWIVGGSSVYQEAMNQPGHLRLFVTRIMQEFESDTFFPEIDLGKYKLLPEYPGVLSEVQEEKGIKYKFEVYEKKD
In short: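 The enzyme was isolated from MTX-resistant L1210/R71 cultured cells and purified on MTX-agarose. The assay measured ΔA340 at 22 °C in 0.1 M Tris, pH 7.0, with 62 nM enzyme. Enzyme was preincubated 2 min with inhibitor and NADPH, and dihydrofolate was then added to start the reaction. ID₅₀ determined.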

Mus musculus [14] = experiment: Toxicity in mice after 15-17 days at a dose of 20 mg/kg/day; value is 16/9; type: functional
L1210 [15] = experiment: cytotoxicity against L1210 cells; type: functional; conditions: Mus musculus, read-out: ID50 (the source's name)
Mus musculus [16] = experiment: Toxicity in mice after 14-18 days at a dose of 10 mg/kg/day; value is 17/9; type: functional
Mus musculus [17] = species on record: Mus musculus; experiment: Percentage increase in life span after 17-22 days; type: functional; in short: as §1
Mus musculus [18] = experiment: Toxicity in mice after 11-22 days at a dose of 6 mg/kg/day; value is 21/9; type: functional
Mus musculus [19] = experiment: Weight change on day 7 in L1210 Lymphoid Leukemia in mice at a dose of 15 mg/kg/day (qd x5); type: functional; conditions: in the assay text read “q2dx5” for “qdx5”; in short: as §2
Mus musculus [20] = experiment: Toxicity in mice after 15-17 days at a dose of 0.5 mg/kg/day; value is 16/8; type: functional
Mus musculus [21] = experiment: Toxicity in mice after 12-15 days at a dose of 0.25 mg/kg/day; value is 13/8; type: functional
Mus musculus [22] = experiment: Weight change on day 7 in L1210 Lymphoid Leukemia in mice at a dose of 0.25 mg/kg/day (b.i.d. x10); type: functional; in short: as §2
Mus musculus [23] = experiment: Weight change on day 7 in L1210 Lymphoid Leukemia in mice at a dose of 0.75 mg/kg/day (b.i.d. x10); type: functional; in short: as §2
Mus musculus [24] = experiment: Toxicity in mice after 15-17 days at a dose of 0.75 mg/kg/day; value is 17/8; type: functional
Mus musculus [25] = species on record: Mus musculus; experiment: Percentage increase in life span after 14-18d ays; type: functional; in short: as §1
Mus musculus [26] = species on record: Mus musculus; experiment: 1Percentage increase in life span after 12-15 days; type: functional; in short: as §1
Mus musculus [27] = species on record: Mus musculus; experiment: Percentage increase in life span after 12-19 days; type: functional; in short: as §1
Mus musculus [28] = experiment: Weight change on day 7 in L1210 Lymphoid Leukemia in mice at a dose of 4 mg/kg/day (qdX9); type: functional; in short: as §2
Mus musculus [29] = experiment: Weight change on day 7 in L1210 Lymphoid Leukemia in mice at a dose of 6 mg/kg/day (qdX9); type: functional; in short: as §3
Mus musculus [30] = experiment: Weight change on day 7 in L1210 Lymphoid Leukemia in mice at a dose of 10 mg/kg/day (qd x5); type: functional
Mus musculus [31] = experiment: Weight change on day 7 in L1210 Lymphoid Leukemia in mice at a dose of 2 mg/kg/day (qdx9); type: functional; in short: as §2
Mus musculus [32] = experiment: Weight change on day 7 in L1210 Lymphoid Leukemia in mice at a dose of 0.5 mg/kg/day (b.i.d. x10); type: functional; in short: as §2
Mus musculus [33] = experiment: Toxicity in mice after 12-19 days at a dose of 4 mg/kg/day; value is 17/9; type: functional
Mus musculus [34] = experiment: Toxicity in mice after 14-18 days at a dose of 2 mg/kg/day; value is 16/9; type: functional
Mus musculus [35] = species on record: Mus musculus; experiment: Toxicity in mice after 17-22 days at a dose of; value is 20/9; type: functional
Mus musculus [36] = species on record: Mus musculus; experiment: Percentage increase in life span after 11-22 days; type: functional; in short: as §1

## CN(Cc1cnc2nc(N)nc(N)c2n1)c1ccc(C(=O)NC(CCCCCC(=O)O)C(=O)O)cc1 (stereo unspecified)
L1210 [1]
  pIC50: 8.20
Mus musculus [2]
  ILS: 111%
Mus musculus [3]
  ILS: 78%
Mus musculus [4]
  ILS: 44%
Mus musculus [5]
  T/C: 19
Mus musculus [6]
  Weight change: 11%
Mus musculus [7]
  T/C: 13
Mus musculus [8]
  ILS: 89%
Mus musculus [9]
  Weight change: 9%
Mus musculus [10]
  Weight change: 7%
Mus musculus [11]
  T/C: 17
Mus musculus [12]
  Weight change: 6%
[13]
  ID50: 35 nM
Mus musculus [14]
  T/C: 16

## CN(Cc1cnc2nc(N)nc(N)c2n1)c1ccc(C(=O)N[C@@H](CCC(=O)O)C(=O)O)cc1 [METHOTREXATE]
L1210 [15]
  pIC50: 7.70
Mus musculus [16]
  T/C: 17
Mus musculus [17]
  ILS: 122%
Mus musculus [18]
  T/C: 21
Mus musculus [19]
  Weight change: 8%
Mus musculus [20]
  T/C: 16
Mus musculus [21]
  T/C: 13
Mus musculus [22]
  Weight change: 1%
Mus musculus [23]
  Weight change: 3%
Mus musculus [24]
  T/C: 17
Mus musculus [25]
  ILS: 89% and 78%
Mus musculus [26]
  ILS: 63%
Mus musculus [27]
  ILS: 89%
Mus musculus [28]
  Weight change: -2%
Mus musculus [29]
  Weight change: -2%
Mus musculus [30]
  Weight change: 11%
Mus musculus [31]
  Weight change: 6%
Mus musculus [32]
  Weight change: 1%
Mus musculus [33]
  T/C: 17
Mus musculus [34]
  T/C: 16
Mus musculus [35]
  T/C: 20
Mus musculus [36]
  ILS: 133%
